# From PubChem
# Rows were chosen to be rich in hits. Some 7.1% of all compounds tested hit in one or more screens of this group.
# PTEN del growth: growth suppression of PTEN-null HCT116, primary screen, cell-based, CellTiter-Glo; HCT116 PTEN-null viability, 60 h; stronger effect = lower value; viability, % at 10 µM; 1.2% of 140,000 active; AID 827, 2007;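 active = viability at or below a set limit, 4 SD under the median of all tested compounds, cut at about 3.7% in these data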;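 also: PTEN knockout HCT116 line with beta catenin targeted HCT116 as companion control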
# H69AR growth 86K: proliferation blockers of H69AR lung cancer cells, primary screen, cell-based, human, 86K library; 6% of 85,000 active; viability, % at 10 µM; AID 598, 2007; H69AR lung tumor viability, ATP luminescence, 72 h; stronger effect = lower value;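 active = viability at or below 40%; inactive = viability above 40%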;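 also: multidrug resistant small cell line overexpressing MRP-1 efflux transporter; 100% = mean luminescence of untreated control wells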
# Lung fibro prol: antiproliferative effect on LL 47 fibroblasts – human, LL 47 cells, CellTiter-Glo luminescence, primary screen; LL 47 human lung fibroblast viability, ATP luminescence; stronger effect = lower value; viability, % at 10 µM; 1.1% of 85,000 active;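 active = viability at or below 50% in the single dose screen; inactive = viability above 50%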;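 also: compound exposure lasted 72 h before the ATP readout; 100% = median luminescence of untreated cell-only wells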
#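 Assay system: human lung fibroblast line LL 47, low passage. Input: 1,150 fibroblasts seeded per well. Times: overnight cell rest, 72 h compound treatment at 37 °C. Evaluation: % viability of median cell-only signal. Technique: luminescent ATP detection, CellTiter-Glo. Control set: cell-only wells, no compound.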
# HUVEC inhibit: inhibitors of HUVEC proliferation, primary screen, cell-based, 384-well; CellTiter-Glo luminescence, 72 h; stronger effect = lower value; viability, % at 10 µM (by protocol); 1.1% of 86,000 active; AID 648, 2007;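 active = viability at or below 30%; inactive = viability above 30%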;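 also: 100% = median luminescence of DMSO-only cell control wells on each plate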
# HCT116 bCat-KO: primary screen for growth suppressors in beta-catenin knockout HCT116 cells (colon tumor, human); HCT116 beta-catenin knockout viability, CellTiter-Glo, 60 h; stronger effect = lower value; viability, % at 10 µM; 1.5% of 140,000 active;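 active = viability at or under a set limit, the compound median less 4 SD, cut at about 6% in these data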;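 also: 0% = Hyamine 1622 control at 20 µM and 100% = untreated cell control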
# Cav32 inh: Cav3.2 calcium influx blockers – cell-based, Fluo-4 calcium fluorescence, FDSS, MLSMR library, primary screen; Voltage-dependent T-type calcium channel subunit alpha-1H (Homo sapiens), O95180; Cav3.2-expressing cells; stronger effect = lower value; B-score at 10 µM; 4% of 100,000 active; AID 449739, 2010;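 active = single-dose well whose peak fluorescence ratio is a statistical outlier from its plate by either plate-standardised score or position-corrected B-score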
# Active calls of the source: *; . = no result given.
SMILES,PTEN del growth,H69AR growth 86K,Lung fibro prol,HUVEC inhibit,HCT116 bCat-KO,Cav32 inh
Cc1ccc(N(Cc2ccc([N+](=O)[O-])cc2)C(=O)c2ccco2)cc1,89,.,.,.,89,-6.7*
CCc1nc(N2CCCCC2)c2oc3ccccc3c2n1,94,77,87,92,94,-1.2
Cc1ccc(C(=O)NCc2ccc3c(c2)OCO3)cc1S(=O)(=O)N1CCOCC1,89,104,101,95,95,0.04
COc1ccc(C(C(=O)NC2CCCC2)N(C(=O)c2snc(-c3ccc(F)cc3)c2N)c2ccc(F)cc2)cc1 (stereo not drawn),7,.,.,.,5.5*,-2.2
O=C(Nc1ccccn1)c1c(O)c2cccc3c2n(c1=O)CCC3,79,35*,91,113,88,0.26
Clc1ccc(CSc2cc3c(nn2)-c2ccccc2CC3)cc1Cl,91,.,.,.,108,-5.3*
O=C(NNC(=O)c1cccnc1SCc1cccc([N+](=O)[O-])c1)c1ccccn1,10,.,.,.,6.0*,.
O=C(ONc1ccc(N=NC(=O)c2ccccc2O)cc1)c1ccccc1,18,12*,70,36,37,-4.5*
O=C(COC(=O)/C=C/c1ccccc1Cl)NCCc1ccc(Cl)cc1Cl,102,.,.,.,94,.
COc1ccccc1NC(=S)NC1CCCCCC1,67,.,.,.,63,.
COc1ccc(C2=CC(c3c(C)nn(-c4ccccc4)c3Cl)n3nnnc3N2)cc1OC (stereo not drawn),63,24*,88,80,69,-0.24
CCCCC(CC)Cn1c2nc3ccccc3nc2c2c(=N)oc(C)nc21 (stereo not drawn),2.5*,90,75,2.5*,4.5*,.
Cc1ccccc1NC(=O)c1ccc(N/N=C/c2ccccc2O)c([N+](=O)[O-])c1,33,.,.,.,45,.
CCCCN(CCCC)c1nc2ccccc2nc1NS(=O)(=O)c1ccc(NC(C)=O)cc1,76,12*,92,78,76,0.37
C#CC[N+](C)(C)CCCCCCCCCC,12,.,.,.,13,.
COc1ccc(C(C(=O)NC2CCCCC2)N(C(=O)CCl)c2ccc(Cl)cc2)cc1 (stereo not drawn),1.8*,.,.,.,1.8*,.
CC1CCN(C(=O)CSc2nc3ccccc3c(=O)n2Cc2ccc3c(c2)OCO3)CC1,71,77,104,110,88,-4.9*
Oc1ccc(-c2nc3c4c(ncn3n2)-c2ccccc2CC42CCCC2)cc1,2.6*,.,.,.,3.0*,.
Cc1ccc(/C(CSc2nccn2-c2ncc(C(F)(F)F)cc2Cl)=N\O)cc1,52,.,.,.,39,-6.2*
O=C(CNS(=O)(=O)c1c(Cl)cccc1Cl)OCc1csc(-c2ccccc2)n1,96,.,.,.,94,.
Cc1csc(NC(=O)CSc2nnc(-c3ccccc3)o2)n1,78,91,105,96,83,-0.053
CCOC(=O)COc1ccc(S(=O)(=O)Nc2cccc(SC)c2)cc1,87,105,47*,14*,92,-0.33
Nc1c(C(=O)NCc2ccco2)c2nc3ccccc3nc2n1CCc1ccccc1,31,.,.,.,56,.
Cc1[nH]c2ccccc2c1C1C(c2ccccc2)=NN=C(C(C)C)N1O (stereo not drawn),93,88,88,103,87,-5.4*
Cn1c(=O)c2c(-c3ccccc3)n3c4ccccc4ncc3c2n(C)c1=O,.,38*,91,70,.,1.6
Cc1ccc(S(=O)(=O)N(CC(=O)NCCSc2ccccn2)c2cc(C)cc(C)c2)cc1,63,.,.,.,77,-6.4*
CCOc1ccc(CC(=O)N2N=C(C)CC2(O)C(F)(F)F)cc1 (stereo not drawn),93,.,.,.,94,.
CCCc1ccc(OCc2nc(-c3ccc(NC(=O)c4cccs4)cc3)no2)cc1,25,.,.,.,15,.
Cc1cc(N=Cc2c(O)n(-c3ccc4c(c3)OCO4)c(=O)c3ccccc23)ccn1,80,21*,73,87,83,0.039
Cc1cc(C(=O)CSc2nnc(N)s2)c(C)n1Cc1cccs1,90,.,.,.,92,.
